ChEMBL document CHEMBL3751842, “Novel triazolothiadiazines act as potent anticancer agents in liver cancer cells through Akt and ASK-1 proteins” (Bioorg Med Chem, 2016)
Calls of active or inactive are those of the source. The rule behind the calls is not given here.

Legend:
[1] = Cytotoxicity against human Hep3B cells assessed as growth inhibition after 72 hrs by sulforhodamine B assay; assay type: functional, cell-based, Hep 3B2; details: Homo sapiens, Hep3B, 72 h; read-out: IC50
How it was run: (§1)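 Cells were grown at 37°C, 5% CO2 in DMEM with 10% FBS. They were seeded at 1000–3000 cells/well, grown 24 h, then exposed to compound at 2.5–40 µM for 72 h. Cells were fixed in 10% TCA for 1 h at 4°C, stained with 0.4% SRB in 1% acetic acid for 10 min, and the dye solubilized in 10 mM Tris. Absorbance was read at 515 nm; runs were in triplicate; IC50 was calculated, with fits of R2 0.8–1 accepted.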

[2] = Effect on un-phosphorylated beta-catenin level in human HuH7 cells after 24 to 48 hrs by Western blot analysis; assay type: ADME, cell-based; details: huh-7
How it was run: (§2)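 Cells were exposed to compound or DMSO control for 24 or 48 h. Lysates were loaded at […] protein per lane and immunoblotted with antibodies diluted 1:100 to 1:500 in 5% BSA-TBS-T. Targets were p-Akt (Ser473), Akt, p-GSK3-α/β (Ser21/9), GSK3-α/β, SAPK/JNK, p-SAPK/JNK (Thr183/Tyr185), PARP, p-β-catenin, β-catenin, cyclin D1, p-ASK1 (S83) and p-ASK1 (S966). Actin served as the loading control.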

[3] = molecular target: T1, Catenin beta-1 (Homo sapiens) (UniProt P35222); assay: Induction of beta-catenin phosphorylation in human Mahlavu cells after 24 to 48 hrs by Western blot analysis; assay type: cell-based; how it was run: as §2
T1 sequence (whole entry): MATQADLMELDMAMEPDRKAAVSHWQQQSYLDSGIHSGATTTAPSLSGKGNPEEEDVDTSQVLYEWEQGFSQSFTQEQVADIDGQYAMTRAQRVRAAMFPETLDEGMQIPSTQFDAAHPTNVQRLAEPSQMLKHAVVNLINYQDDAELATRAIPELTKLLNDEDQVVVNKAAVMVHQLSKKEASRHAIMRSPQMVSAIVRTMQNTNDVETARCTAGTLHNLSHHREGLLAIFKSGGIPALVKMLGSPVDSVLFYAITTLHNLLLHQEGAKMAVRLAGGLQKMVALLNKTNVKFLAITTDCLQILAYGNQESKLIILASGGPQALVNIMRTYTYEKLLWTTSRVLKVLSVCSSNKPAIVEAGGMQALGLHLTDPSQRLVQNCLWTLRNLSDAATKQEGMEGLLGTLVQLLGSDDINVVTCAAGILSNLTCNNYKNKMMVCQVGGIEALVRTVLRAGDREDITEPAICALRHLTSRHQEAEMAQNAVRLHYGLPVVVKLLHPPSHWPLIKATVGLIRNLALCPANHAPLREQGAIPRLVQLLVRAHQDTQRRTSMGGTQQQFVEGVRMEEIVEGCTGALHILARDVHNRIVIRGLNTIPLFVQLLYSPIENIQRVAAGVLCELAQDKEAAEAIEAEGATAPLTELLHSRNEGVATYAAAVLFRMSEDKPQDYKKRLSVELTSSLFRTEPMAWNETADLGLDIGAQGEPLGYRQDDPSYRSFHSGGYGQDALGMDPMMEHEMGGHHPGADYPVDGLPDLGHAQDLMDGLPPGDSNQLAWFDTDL

[4] = molecular target: Glycogen synthase kinase-3 beta (Homo sapiens) (UniProt P49841); assay: Inhibition of GSK3beta phosphorylation in human Mahlavu cells after 24 to 48 hrs by Western blot analysis; assay type: cell-based; how it was run: as §2
[5] = system: Mahlavu; assay: Induction of apoptosis in human Mahlavu cells assessed as PARP cleavage after 24 to 48 hrs by Western blot analysis; assay type: functional, cell-based; how it was run: as §2
[6] = molecular target: T2, Mitogen-activated protein kinase kinase kinase 5 (Homo sapiens) (UniProt Q99683); assay: Activation of ASK1 in human HuH7 cells assessed as Ser966 phosphorylation after 24 to 48 hrs by Western blot analysis; assay type: cell-based; details: Huh-7; how it was run: as §2
T2 sequence (whole entry): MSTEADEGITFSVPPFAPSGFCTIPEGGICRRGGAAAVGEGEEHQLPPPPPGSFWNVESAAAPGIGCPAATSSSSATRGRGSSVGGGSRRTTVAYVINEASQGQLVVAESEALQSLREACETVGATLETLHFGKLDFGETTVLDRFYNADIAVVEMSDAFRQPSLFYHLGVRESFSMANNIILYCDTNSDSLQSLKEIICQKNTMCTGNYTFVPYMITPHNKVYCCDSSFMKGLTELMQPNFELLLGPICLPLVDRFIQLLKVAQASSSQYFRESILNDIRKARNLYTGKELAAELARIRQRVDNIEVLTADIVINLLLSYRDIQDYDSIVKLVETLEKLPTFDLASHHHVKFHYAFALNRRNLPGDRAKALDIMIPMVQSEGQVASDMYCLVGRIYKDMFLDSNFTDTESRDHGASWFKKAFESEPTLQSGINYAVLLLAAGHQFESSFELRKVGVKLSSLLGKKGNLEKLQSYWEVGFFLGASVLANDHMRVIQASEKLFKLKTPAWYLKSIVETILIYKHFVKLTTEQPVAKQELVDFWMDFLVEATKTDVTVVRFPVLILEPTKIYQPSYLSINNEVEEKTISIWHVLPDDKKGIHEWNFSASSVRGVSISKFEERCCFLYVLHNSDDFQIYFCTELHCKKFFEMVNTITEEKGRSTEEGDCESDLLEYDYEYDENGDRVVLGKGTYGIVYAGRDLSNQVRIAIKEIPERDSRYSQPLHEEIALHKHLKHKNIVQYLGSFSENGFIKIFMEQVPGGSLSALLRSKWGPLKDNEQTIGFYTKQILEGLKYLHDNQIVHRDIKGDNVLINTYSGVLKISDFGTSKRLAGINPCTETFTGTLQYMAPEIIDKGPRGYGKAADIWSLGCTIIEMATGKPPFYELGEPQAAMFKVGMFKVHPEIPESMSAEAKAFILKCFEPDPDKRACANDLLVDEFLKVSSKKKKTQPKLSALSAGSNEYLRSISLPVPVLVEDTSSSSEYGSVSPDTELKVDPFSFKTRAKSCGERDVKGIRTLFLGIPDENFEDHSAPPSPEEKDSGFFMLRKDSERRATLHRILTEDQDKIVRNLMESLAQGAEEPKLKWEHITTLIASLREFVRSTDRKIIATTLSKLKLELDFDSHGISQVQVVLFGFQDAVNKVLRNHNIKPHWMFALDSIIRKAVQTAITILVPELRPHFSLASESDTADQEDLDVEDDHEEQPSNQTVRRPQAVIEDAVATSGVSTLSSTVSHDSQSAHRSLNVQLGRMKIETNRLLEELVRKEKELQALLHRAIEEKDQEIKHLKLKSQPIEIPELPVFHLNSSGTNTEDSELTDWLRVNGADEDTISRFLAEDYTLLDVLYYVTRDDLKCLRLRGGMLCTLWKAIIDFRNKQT

[7] = system: Huh-7; assay: Induction of apoptosis in human HuH7 cells assessed as decrease in cyclin D1 level after 24 to 48 hrs by Western blot analysis; assay type: functional, cell-based; how it was run: as §2
[8] = system: HepG2; assay: Cytotoxicity against human HepG2 cells assessed as growth inhibition after 72 hrs by sulforhodamine B assay; assay type: functional, cell-based; details: Homo sapiens, HepG2, 72 h; read-out: IC50; how it was run: as §1
[9] = molecular target: Glycogen synthase kinase-3 beta (Homo sapiens) (UniProt P49841); assay: Inhibition of GSK3beta phosphorylation in human HuH7 cells after 24 to 48 hrs by Western blot analysis; assay type: cell-based; details: Huh-7; how it was run: as §2

Chain of Glycogen synthase kinase-3 beta (Homo sapiens) (P49841 whole entry, looked up): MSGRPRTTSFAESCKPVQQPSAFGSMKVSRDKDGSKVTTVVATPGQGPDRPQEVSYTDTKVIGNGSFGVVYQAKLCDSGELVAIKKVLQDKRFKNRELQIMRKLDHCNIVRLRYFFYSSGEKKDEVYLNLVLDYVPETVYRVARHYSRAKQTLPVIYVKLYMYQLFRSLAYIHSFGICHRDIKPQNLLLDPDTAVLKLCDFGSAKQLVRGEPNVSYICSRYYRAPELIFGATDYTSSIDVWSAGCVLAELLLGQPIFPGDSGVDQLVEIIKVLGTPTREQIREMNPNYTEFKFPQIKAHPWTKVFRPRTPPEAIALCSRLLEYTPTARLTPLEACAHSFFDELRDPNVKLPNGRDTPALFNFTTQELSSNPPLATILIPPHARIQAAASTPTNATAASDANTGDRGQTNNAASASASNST

Row | SMILES | IC50 [1] [µM] | Activity [2] | Activity [3] | inhibition [4] | Activity [5] | Activity [6] | Activity [7] | IC50 [8] [µM] | inhibition [9]
1 | Cc1ccc(C2=Nn3c(nnc3C(C)c3ccc(CC(C)C)cc3)SC2)cc1 (stereo not drawn) | 5.3 | Non-toxic | Active | Active | Active | Active | Active | 7.3 | Active
2 | COc1ccc(C2=Nn3c(nnc3C(C)c3ccc(CC(C)C)cc3)SC2)cc1 (stereo not drawn) | 6.5 | Non-toxic | Active | Active | Active | Active | Active | 3.8 | Active
